The results in this text go back to ChEMBL document CHEMBL1806383, “Optimisation of pharmacokinetic properties to afford an orally bioavailable and selective V1A receptor antagonist” (Bioorg Med Chem Lett, 2011).

Some results are limits rather than exact numbers.

A short description of series [1]: Apparent permeability of the compound from apical to basolateral side of human Caco2 cells. In kind it is ADME, cell-based. The note with it: Caco-2. In general terms: Passage across Caco-2 layers is used to estimate intestinal permeability.
The test system of series [2] is Rattus norvegicus. The experiment in a line: Volume of distribution at steady state in Sprague-Dawley rat at 5 mg/kg, po. In kind it is ADME, organism-based. Set-up: dose 5 mg/kg, route oral. To be noted: in vivo. The method, boiled down: (§1)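 Male Sprague–Dawley rat, oral 5 mg/kg in 0.5% (w/v) gelatin in 5% (w/v) mannitol.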
Series [3] is described as follows: Oral bioavailability in Sprague-Dawley rat at 5 mg/kg. Format: ADME, organism-based. To be noted: in vivo. In short, it runs like this: as §1
Series [4] can be described thus: Tmax in cynomolgus monkey at 1 mg/kg, iv and 3 mg/kg, po. Format: ADME, organism-based, Macaca fascicularis. The note with it: in vivo. In short, it runs like this:
(§2)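 Cynomolgus monkey; iv 1 mg/kg in 30% DMA in saline and po 3 mg/kg in 0.5% (w/v) gelatin in 5% (w/v) mannitol.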

Series [5] is described as follows: Volume of distribution at steady state in cynomolgus monkey at 1 mg/kg, iv and 3 mg/kg, po. In kind it is ADME, organism-based, Macaca fascicularis. To be noted: in vivo, read-out: Vdss. In short, it runs like this:
as §2

Series [6] can be described thus: Tmax in Sprague-Dawley rat at 1 mg/kg, iv and 5 mg/kg, po. Format: ADME, organism-based. The note with it: in vivo. The method, boiled down:
(§3)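 Male Sprague–Dawley rats; iv 1 mg/kg in 30% DMA in saline and po 5 mg/kg in 0.5% (w/v) gelatin in 5% (w/v) mannitol.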

Series [7] is described as follows: Cmax in Sprague-Dawley rat at 1 mg/kg, iv and 5 mg/kg, po. Format: ADME, organism-based. To be noted: in vivo. In short, it runs like this: as §3
Series [8] in a line: Oral bioavailability in cynomolgus monkey at 3 mg/kg. In kind it is ADME, organism-based, Macaca fascicularis. To be noted: in vivo. The method, boiled down:
as §2

Series [9] is described as follows: Cmax in cynomolgus monkey at 1 mg/kg, iv and 3 mg/kg, po. Format: ADME, organism-based, Macaca fascicularis. To be noted: in vivo. The method, boiled down:
as §2

A short description of series [10]: Volume of distribution at steady state in Sprague-Dawley rat at 1 mg/kg, iv and 5 mg/kg, po. The note with it: in vivo, read-out: Vdss. In kind it is ADME, organism-based. In short, it runs like this: as §3
Series [11] deals with Rattus norvegicus. The experiment in a line: Volume of distribution at steady state in Sprague-Dawley rat at 10 mg/kg, po. Set-up: dose 10 mg/kg, route oral. In kind it is ADME, organism-based. To be noted: in vivo. In short, it runs like this:
(§4)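 Male Sprague–Dawley rat, oral 10 mg/kg in 0.5% (w/v) gelatin in 5% (w/v) mannitol.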

Series [12] is described as follows: Oral bioavailability in Sprague-Dawley rat at 10 mg/kg. In kind it is ADME, organism-based. The note with it: in vivo. The method, boiled down: as §4

The term Papp A→B denotes the apparent permeability from the apical to the basolateral side of a cell layer. Consider `CCCNC(=O)[C@@H](Cc1ccc(Cl)cc1)NC(=O)Cc1ccc(Cl)cc1`, for which, in series [1], the Papp A→B was < 10 ×10⁻⁶ cm/s.

On to `CN(C)[C@H]1CC[C@H](NC(=O)[C@@H](Cc2ccc(Cl)cc2)NC(=O)Cc2ccc(Cl)cc2)CC1`, for which the Papp A→B in series [1] was < 10 ×10⁻⁶ cm/s.

Take `O=C(Cc1ccc(Cl)cc1)N[C@H](Cc1ccc(Cl)cc1)C(=O)N[C@H]1C[C@H]2CC[C@@H](C1)N2`: the Papp A→B in [1] was < 10 ×10⁻⁶ cm/s.

In general, bioavailability refers to the share of a dose that reaches the circulation, judged against a reference dose that is usually intravenous. `CN(C)[C@H]1CC[C@H](NC(=O)[C@@H](Cc2ccc(Cl)cc2)NC(=O)C2(c3ccc(Cl)cc3)CC2)CC1`: in the series with Rattus norvegicus [2], the Vdss was 9 L/kg. In addition, in [1], the Papp A→B is < 10 ×10⁻⁶ cm/s. The compound also yielded a bioavailability in series [3] of 17%.

Consider `CN(C)[C@H]1CC[C@H](NC(=O)[C@@H](Cc2ccc(Cl)cc2)NC(=O)C2(c3ccc(Cl)cc3)CCC2)CC1`, for which the Papp A→B in [1] is < 10 ×10⁻⁶ cm/s.

`CN(C)[C@H]1CC[C@H](NC(=O)[C@@H](Cc2ccc(F)cc2)NC(=O)C2(c3ccc(Cl)cc3)CC2)CC1`: in series [1], the Papp A→B was < 10 ×10⁻⁶ cm/s.

Regarding `O=C(Cc1ccc(Cl)cc1)N[C@H](Cc1ccc(Cl)cc1)C(=O)N[C@H]1CC[C@@H](O)CC1`, the Papp A→B in series [1] was < 10 ×10⁻⁶ cm/s.

As to `CN(C)CCCNC(=O)[C@@H](Cc1ccc(Cl)cc1)NC(=O)Cc1ccc(Cl)cc1`, the Papp A→B in series [1] was < 10 ×10⁻⁶ cm/s.

`O=C(Cc1ccc(Cl)cc1)N[C@H](Cc1ccc(Cl)cc1)C(=O)NC1CCCNCC1` (some centres not stated): the Papp A→B in series [1] is < 10 ×10⁻⁶ cm/s.

In the case of `COc1ccc(C[C@@H](NC(=O)C2(c3ccc(Cl)cc3)CC2)C(=O)N[C@H]2CC[C@H](N(C)C)CC2)cc1`, in [1], the Papp A→B was < 10 ×10⁻⁶ cm/s.

Regarding `CN(C)[C@H]1CC[C@H](NC(=O)[C@@H](Cc2ccc(Cl)cc2)NC(=O)C2(c3ccc(F)cc3)CCCC2)CC1`, in [1], the Papp A→B was < 10 ×10⁻⁶ cm/s.

In the case of `CN(C)CCCNC(=O)[C@@H](Cc1ccc(Cl)cc1)NC(=O)C1(c2ccc(Cl)cc2)CC1`, in series [1], the Papp A→B was < 10 ×10⁻⁶ cm/s.

`O=C(Cc1ccc(Cl)cc1)N[C@H](Cc1ccc(Cl)cc1)C(=O)NC1CCNCC1`: in series [1], the Papp A→B was < 10 ×10⁻⁶ cm/s.

Regarding `CC(CCO)NC(=O)[C@@H](Cc1ccc(Cl)cc1)NC(=O)Cc1ccc(Cl)cc1` (stereo in doubt; 17c), in series [1], the Papp A→B was < 10 ×10⁻⁶ cm/s.

A word on the Tmax: it is the time from dosing to the highest level. In general, Cmax refers to the highest concentration seen after dosing. For `CN(C)[C@H]1CC[C@H](NC(=O)[C@@H](Cc2ccc(Cl)cc2)NC(=O)C2(c3ccc(F)cc3)CC2)CC1`, the time of peak concentration (Tmax) amounted to 2.7 h in series [4] and 5.8 h in series [6]. Moreover, the Vd in series [5] is 6.4 L/kg; in series [10] it was 11.8 L/kg. Also, the Cmax came out at 35 ng/mL in series [7] and 41 ng/mL in series [9]. Further, the bioavailability is 20% in series [8] and 30% in series [3]. The Papp A→B in [1] is < 10 ×10⁻⁶ cm/s.

As for `CN1CCC(NC(=O)[C@@H](Cc2ccc(Cl)cc2)NC(=O)Cc2ccc(Cl)cc2)CC1`, the Papp A→B in series [1] is < 10 ×10⁻⁶ cm/s.

Consider `O=C(Cc1ccc(Cl)cc1)N[C@H](Cc1ccc(Cl)cc1)C(=O)NC1CCCCC1O` (stereo in doubt; 17h), for which the Papp A→B in [1] is > 20 ×10⁻⁶ cm/s.

With `O=C(Cc1ccc(Cl)cc1)N[C@H](Cc1ccc(Cl)cc1)C(=O)NC1CCCC(O)C1` (stereo in doubt; 17e), the Papp A→B in series [1] is < 10 ×10⁻⁶ cm/s.

Consider `O=C(Cc1ccc(Cl)cc1)N[C@H](Cc1ccc(Cl)cc1)C(=O)NCCCO`, for which, in the series with Rattus norvegicus [11], the Vdss is 2 L/kg. In series [12], this compound registered a bioavailability of 43%.

With `CN1CCN(CCCNC(=O)[C@@H](Cc2ccc(Cl)cc2)NC(=O)Cc2ccc(Cl)cc2)CC1`, in series [1], the Papp A→B is < 10 ×10⁻⁶ cm/s.

As to `CN(C)[C@H]1CC[C@H](NC(=O)[C@@H](Cc2ccc(Cl)cc2)NC(=O)Cc2ccc(F)cc2)CC1`, the Papp A→B in [1] is < 10 ×10⁻⁶ cm/s.
